High-throughput results as filed in PubChem BioAssay.
APP transl inh = APP translation inhibition. SH-SY5Y APP 5'UTR-luciferase reporter, luminescence. inhibition, % at 2 µM. actives 0.82% (n = 190,000). AID 1285;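 active means inhibition above a set limit, derived from the sample mean plus 3 SD, cut at about 45% in these data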
b-catenin transl = alters nuclear translocation of beta-catenin in HeLa cells; immunofluorescence imaging; nuclear translocation activity, % at 5 µM; actives 0.3% (n = 190,000); AID 1665;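 active means nuclear translocation activity above 50% at 5 µM, with a well cell count of 50 or more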;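 further: per-cell ratio of nuclear to cytoplasmic median beta-catenin stain intensity; plate controls were DMSO negative control for no effect and GSK-3 inhibitor IX positive control for full effect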
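test system = HeLa cells, endogenous beta-catenin | dosing = single 5 µM dose plus 0.02–20 µM confirmation series | times = compound treatment 24 h, 37°C, 5% CO2 | technique = beta-catenin immunofluorescence imaging with DAPI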
Ba/F3 V617F tox = loss of viability in JAK2V617F-driven Ba/F3 cells; inhibition, % at 5.6 µM; Ba/F3 EpoR-JAK2V617F viability, ATP luminescence; actives 1.1% (n = 220,000);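 active means inhibition above the campaign mean plus 3 SD over all tested compounds, cut at about 24% in these data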;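 further: cytokine-independent growth of Ba/F3 cells driven by EpoR plus mutant JAK2; 0% = DMSO-treated cells and 100% = JAK inhibitor I control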
MT stabilizer = microtubule stabilization, imaging screen; HeLa tubulin immunostaining HCS, 24 h; share of cells brighter than vehicle mean+2SD; % tubulin-high responders, % at 10 µM; actives 0.83% (n = 200,000); AID 2205;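 active means plate Z-score above 3 for both tubulin-high and condensed-nucleus cell shares, with cell loss under 80%, at 10 µM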;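 further: anti alpha tubulin signal scored within the nucleus-defined area of each cell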
BaF3 tox = reduces parental Ba/F3 cell viability, JAK2V617F counter-screen | inhibition, % at 5.6 µM | actives 1.1% (n = 220,000) | CellTiter-Glo ATP luminescence;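 active means inhibition above a per-campaign cutoff, the mean inhibition of all tested compounds plus 3 SD, cut at about 27% in these data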;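 further: 0% = DMSO wells and 100% = JAK Inhibitor I control wells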
IEC-6 tox = IEC-6 cytotoxicity, counter-screen for KLF5 inhibitors; luminescence viability; AID 1825; inhibition, % at 5 µM; actives 0.78% (n = 290,000); in the data active means inhibition above about 22%;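 further: 0% = plate median of test compound wells and 100% = cytotoxic reference compound wells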
Active calls of the source: *. This is a sample that favours compounds with a hit; in the whole collection about 2.2% have one here.

Cc1cccc(N2CCN(C(=O)c3ccc4c(c3)OCCO4)CC2C)c1 (stereo not given) was read as APP transl inh -3.5, b-catenin transl 10.0, Ba/F3 V617F tox -2.4, MT stabilizer 13.0*, BaF3 tox 0.0 and IEC-6 tox 6.4.
Screening O=[N+]([O-])c1cc([N+](=O)[O-])c(Oc2cccnc2Br)cc1NN1CCCCC1 returned IEC-6 tox -2.5.
`CCc1nc(CN2CCCC(C(=O)c3ccc4c5c(cccc35)CC4)C2)c(C)[nH]1` (stereo not given) gave APP transl inh -3.9, b-catenin transl 1.4, Ba/F3 V617F tox 2.7, MT stabilizer 1.5, BaF3 tox 82.0* and IEC-6 tox 9.7.
`CCCN1CCCc2cc(CN)ccc21` gave APP transl inh -0.3, b-catenin transl 0.2, Ba/F3 V617F tox 63.2*, MT stabilizer 2.0, BaF3 tox 62.8* and IEC-6 tox 6.0.
For COc1cc(/C=N/NC(=O)Cc2ccc(Br)cc2)cc(OC)c1O the results were APP transl inh -12.0, b-catenin transl 1.3, Ba/F3 V617F tox -5.0, MT stabilizer 2.9, BaF3 tox -0.8 and IEC-6 tox -1.7.
O=C(COC(=O)c1ccc(NS(=O)(=O)c2cccs2)cc1)NCc1ccco1 was read as b-catenin transl 110.8*, Ba/F3 V617F tox 5.9, BaF3 tox -4.7 and IEC-6 tox -5.0.
For Cc1cccc(NS(=O)(=O)c2ccc(NC(=O)CN(c3cc([N+](=O)[O-])ccc3C)S(C)(=O)=O)cc2)c1 the results were APP transl inh 10.7, b-catenin transl 3.2, Ba/F3 V617F tox 11.1, MT stabilizer 2.3, BaF3 tox 11.7 and IEC-6 tox 96.9*.
`Cc1nc(-c2ccccc2Cl)sc1C(=O)/C=C/N(C)C` gave APP transl inh -15.3, b-catenin transl -5.9, Ba/F3 V617F tox -2.5, MT stabilizer 6.0, BaF3 tox 1.0 and IEC-6 tox 0.7.
For COc1ccc(N2C(=O)CCC(C(=O)N3CCC(C(N)=O)CC3)C2c2ccc(F)cc2)cc1 (stereo not given) the results were APP transl inh -4.6, b-catenin transl -1.5, Ba/F3 V617F tox 2.5, MT stabilizer 4.5, BaF3 tox 68.8* and IEC-6 tox 3.1.
Screening Cc1cc(C)c2nc(Cl)c(CN(Cc3ccco3)C(=O)Nc3ccccc3C)cc2c1 returned APP transl inh 56.7*, b-catenin transl -1.0, Ba/F3 V617F tox 1.6, MT stabilizer 21.4*, BaF3 tox 3.2 and IEC-6 tox 7.6.
Screening O=C(NNC(=O)c1ccccc1Cl)c1cc2cc(OC(F)(F)F)ccc2[nH]1 returned b-catenin transl 0.5, Ba/F3 V617F tox 3.2, BaF3 tox 1.8 and IEC-6 tox 6.6.
For O=C(c1cccc(F)c1)N1CCN(c2cccc(Cl)c2)CC1 the results were APP transl inh -1.4, Ba/F3 V617F tox 0.3, MT stabilizer 21.5*, BaF3 tox 5.7 and IEC-6 tox 3.7.
`CCOc1ccc(N(CC(=O)NC2CCCCC2)C(=O)CNC(=O)c2cccs2)cc1` gave IEC-6 tox -2.8.
Screening COc1cccc(OCc2nc3ncc(Br)cc3[nH]2)c1 returned APP transl inh -1.9, b-catenin transl 0.7, Ba/F3 V617F tox -1.2, MT stabilizer 35.6*, BaF3 tox 9.7 and IEC-6 tox 4.7.
COc1cccc(CN2C(=NC(=O)C3CC3)SC3CS(=O)(=O)CC32)c1 (stereo not given) was read as IEC-6 tox -4.0.
Screening CCOC(=O)N1CCN(Cc2cc(Cl)c3cccnc3c2O)CC1 returned APP transl inh 83.3*, b-catenin transl -2.6, Ba/F3 V617F tox 2.5, MT stabilizer 4.7, BaF3 tox 9.6 and IEC-6 tox 14.5.
Screening Cc1nn(-c2ccc(N3CCOCC3)nn2)c(C)c1CCC(=O)NCc1ccc(F)cc1 returned IEC-6 tox 1.4.
COc1cc(CNc2ncc(-c3ccc(Br)cc3)n2C)cc(OC)c1O was read as IEC-6 tox 2.1.
For Clc1ccc(-c2c[n+](Cc3ccc(Cl)c(Cl)c3)c3n2CCC3)cc1 the results were APP transl inh -6.7, b-catenin transl -3.1, Ba/F3 V617F tox 25.5*, MT stabilizer 4.9, BaF3 tox 39.5* and IEC-6 tox -0.3.
Cc1nnsc1C(=O)N/N=C/c1ccccc1 was read as APP transl inh 5.2, b-catenin transl -1.0, Ba/F3 V617F tox -4.4, MT stabilizer 4.9, BaF3 tox 4.1 and IEC-6 tox 6.3.
`COc1ccc(S(=O)(=O)N2CCN(Cc3ccco3)CC2)cc1` gave IEC-6 tox 6.4.
`CCOc1ccc(NC(=NCc2ccc3c(c2)OCO3)SC2CC(=O)N(c3ccc(OCC)cc3)C2=O)cc1` (stereo not given) gave APP transl inh 9.8, b-catenin transl 0.2, Ba/F3 V617F tox -0.4, MT stabilizer 25.3*, BaF3 tox 0.7 and IEC-6 tox 2.0.
For CCCn1c2ccccc2c2cnn(CC(=O)N3CCN(C4CCCCC4)CC3)c(=O)c21 the results were IEC-6 tox 3.5.
`COc1ccc(N(CC(=O)Nc2ccc(OC)cc2OC)S(=O)(=O)c2ccccc2)cc1` gave APP transl inh -21.2, b-catenin transl -0.2, Ba/F3 V617F tox -5.9, MT stabilizer 8.3*, BaF3 tox 2.1 and IEC-6 tox 3.6.
Screening O=S(=O)(Nc1ccc(N2CCOCC2)cc1)c1ccc(F)cc1 returned APP transl inh 9.8, b-catenin transl -1.0, Ba/F3 V617F tox 1.5, MT stabilizer 2.6, BaF3 tox 89.7* and IEC-6 tox -6.0.
Screening COc1cc(/C=N/NC(=O)c2ccccc2Cl)ccc1Oc1ccc([N+](=O)[O-])cn1 returned APP transl inh 15.0, b-catenin transl 2.1, Ba/F3 V617F tox -2.5, MT stabilizer 17.0*, BaF3 tox -0.6 and IEC-6 tox 7.7.
Cc1cc(C(=O)N2CCCC(Nc3ccccc3)C2)c2ccc(F)cc2n1 (stereo not given) was read as IEC-6 tox 2.2.
For CCn1nc(C)cc1-c1nnc(SCC(=O)Nc2ccccc2)n1CCCOC the results were b-catenin transl -1.7, Ba/F3 V617F tox -3.7, BaF3 tox 0.8 and IEC-6 tox -11.0.
`O=C(CN1CCC(C(=O)c2ccc3c(c2)OCCO3)CC1)NCc1ccc(F)cc1` gave IEC-6 tox 1.7.
For CCCOC(=O)C(C)n1cnc2sc(C)c(C)c2c1=O (stereo not given) the results were APP transl inh 10.3, Ba/F3 V617F tox -6.0, MT stabilizer 2.3, BaF3 tox 46.5* and IEC-6 tox -0.8.
For COc1ccc(-n2cc(-c3ccc(OC(F)F)cc3)[n+]3c2CCCCC3)cc1 the results were APP transl inh -5.5, b-catenin transl -2.1, Ba/F3 V617F tox 71.8*, MT stabilizer 1.3, BaF3 tox 64.2* and IEC-6 tox 10.5.
